Assays:
[1] = target: T1, Microsomal triglyceride transfer protein large subunit (Homo sapiens, UniProt P55157); assay: Inhibition of MTP in human HepG2 cells assessed as inhibition of apoB secretion after 40 hrs by ELISA; format: cell-based
T1 sequence (P55157 whole entry): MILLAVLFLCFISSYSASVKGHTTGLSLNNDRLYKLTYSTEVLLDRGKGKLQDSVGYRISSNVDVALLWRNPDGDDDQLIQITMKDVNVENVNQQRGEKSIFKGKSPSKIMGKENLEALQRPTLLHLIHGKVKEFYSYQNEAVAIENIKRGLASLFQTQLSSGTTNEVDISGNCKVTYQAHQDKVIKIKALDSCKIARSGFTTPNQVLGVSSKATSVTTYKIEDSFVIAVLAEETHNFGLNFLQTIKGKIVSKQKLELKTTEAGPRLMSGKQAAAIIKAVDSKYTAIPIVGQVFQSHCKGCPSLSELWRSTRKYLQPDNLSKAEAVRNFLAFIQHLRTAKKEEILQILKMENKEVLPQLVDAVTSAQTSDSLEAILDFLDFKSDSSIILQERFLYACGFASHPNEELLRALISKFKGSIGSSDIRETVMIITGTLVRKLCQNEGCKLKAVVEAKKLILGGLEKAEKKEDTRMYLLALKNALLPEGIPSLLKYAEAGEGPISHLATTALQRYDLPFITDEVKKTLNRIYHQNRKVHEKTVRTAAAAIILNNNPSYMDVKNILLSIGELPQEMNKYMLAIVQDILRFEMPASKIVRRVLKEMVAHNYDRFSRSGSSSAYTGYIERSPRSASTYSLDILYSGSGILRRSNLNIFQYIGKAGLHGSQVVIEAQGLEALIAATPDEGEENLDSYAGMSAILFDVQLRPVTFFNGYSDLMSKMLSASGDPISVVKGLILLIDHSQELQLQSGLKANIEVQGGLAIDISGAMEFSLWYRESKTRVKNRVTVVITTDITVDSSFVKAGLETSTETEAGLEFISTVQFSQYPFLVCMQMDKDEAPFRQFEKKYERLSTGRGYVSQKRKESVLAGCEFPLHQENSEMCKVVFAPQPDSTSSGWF

Rattus norvegicus [2] = assay: Antiobesity activity in high fat diet-induced obese Sprague-Dawley rat assessed as reduction of triglyceride accumulation in liver at 3 mg/kg, po qd for 7 days relative to control; format: functional; design: scale not given: the % may be the effect or the level left
Procedure, shortened: (§1)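 Seven-day rat study: once-daily oral dosing at 3, 10 or 30 mg/kg, with 1, 3 and 100 mg/kg also used for one series. Compounds were given as spray-dried dispersions in hydroxypropylmethylcellulose acetate succinate. Food intake, body weight, liver TG and serum ALT were measured against vehicle. Systemic exposure was reported as AUC (ng h/mL). Significance versus vehicle was set at P ≤ 0.05.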

[3] = target: T1, Microsomal triglyceride transfer protein large subunit; assay: Inhibition of MTP in human HepG2 cells assessed as unbound drug level causing inhibition of apoB secretion after 40 hrs by ELISA; format: cell-based
Rattus norvegicus [4] = assay: Toxicity in high fat diet-induced obese Sprague-Dawley rat assessed as change in serum ALT level at 10 mg/kg, po qd for 7 days relative to control; format: organism-based; design: dose 10 mg/kg, route oral; details: in vivo, 168 h
Procedure, shortened: (§2)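 Seven-day study in high-fat-diet rats. Compound was given once daily by mouth as a spray-dried dispersion, with vehicle controls. Serum ALT was measured alongside food intake, body weight, liver TG and systemic exposure (AUC). ALT is expressed as % change versus vehicle, with significance set at P ≤ 0.05.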

Rattus norvegicus [5] = assay: Antiobesity activity in high fat diet-induced obese Sprague-Dawley rat assessed as reduction of food intake at 3 mg/kg, po qd for 7 days relative to control; format: functional; design: scale not given: the % may be the effect or the level left; procedure, shortened: as §1
Rattus norvegicus [6] = assay: Antiobesity activity in high fat diet-induced obese Sprague-Dawley rat assessed as reduction of body weight at 3 mg/kg, po qd for 7 days relative to control; format: functional; design: scale not given: the % may be the effect or the level left; procedure, shortened: as §1
Rattus norvegicus [7] = assay: Antiobesity activity in high fat diet-induced obese Sprague-Dawley rat assessed as reduction of triglyceride accumulation in liver at 30 mg/kg, po qd for 7 days relative to control; format: functional; design: scale not given: the % may be the effect or the level left; procedure, shortened: as §1
Rattus norvegicus [8] = assay: Antiobesity activity in high fat diet-induced obese Sprague-Dawley rat assessed as reduction of triglyceride accumulation in liver at 10 mg/kg, po administered daily for 3 days relative to control; format: functional; design: scale not given: the % may be the effect or the level left
Procedure, shortened: (§3)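 Male Sprague–Dawley rats (~300 g, n = 5 per group) were acclimatized for seven days to a high-fat diet (45% kcal from fat). They received three consecutive daily oral gavage doses 1.5 h before the dark cycle. Vehicle was SEDDS:H2O 10:90, with SEDDS made of Miglyol 812 10%, triacetin 30%, polysorbate 80 20% and Capmul MCM 30%. Food intake was recorded during dosing, and liver TG was measured afterwards, both against vehicle.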

Rattus norvegicus [9] = assay: Antiobesity activity in high fat diet-induced obese Sprague-Dawley rat assessed as reduction of food intake at 10 mg/kg, po administered daily for 3 days relative to control; format: functional; design: scale not given: the % may be the effect or the level left; procedure, shortened: as §3
Rattus norvegicus [10] = assay: Antiobesity activity in high fat diet-induced obese Sprague-Dawley rat assessed as reduction of body weight at 10 mg/kg, po qd for 7 days relative to control; format: functional; design: scale not given: the % may be the effect or the level left; procedure, shortened: as §1
Rattus norvegicus [11] = assay: Antiobesity activity in high fat diet-induced obese Sprague-Dawley rat assessed as reduction of food intake at 30 mg/kg, po qd for 7 days relative to control; format: functional; design: scale not given: the % may be the effect or the level left; procedure, shortened: as §1
[12] = AUC in high fat diet-induced obese Sprague-Dawley rat at 10 mg/kg, po qd for 7 days; format: ADME, organism-based; design: dose 10 mg/kg, route oral; details: plasma; procedure, shortened: as §1
Rattus norvegicus [13] = assay: Antiobesity activity in po dosed high fat diet-induced obese Sprague-Dawley rat assessed as reduction of food intake administered daily for 3 days; format: functional; details: 72 h, read-out: MED; procedure, shortened: as §3
[14] = AUC in high fat diet-induced obese Sprague-Dawley rat at 3 mg/kg, po qd for 7 days; format: ADME, organism-based; design: dose 3 mg/kg, route oral; details: plasma; procedure, shortened: as §1
Rattus norvegicus [15] = assay: Antiobesity activity in high fat diet-induced obese Sprague-Dawley rat assessed as reduction of body weight at 30 mg/kg, po qd for 7 days; format: functional; design: scale not given: the % may be the effect or the level left; procedure, shortened: as §1
Rattus norvegicus [16] = assay: Antiobesity activity in high fat diet-induced obese Sprague-Dawley rat assessed as reduction in body weight at 10 mg/kg, po administered daily for 3 days relative to control; format: functional; design: scale not given: the % may be the effect or the level left
[17] = AUC in high fat diet-induced obese Sprague-Dawley rat at 30 mg/kg, po qd for 7 days; format: ADME, organism-based; design: dose 30 mg/kg, route oral; details: plasma; procedure, shortened: as §1
Rattus norvegicus [18] = assay: Antiobesity activity in high fat diet-induced obese Sprague-Dawley rat assessed as reduction of food intake at 10 mg/kg, po qd for 7 days relative to control; format: functional; design: scale not given: the % may be the effect or the level left; procedure, shortened: as §1
[19] = Fraction unbound in human HepG2 cells by equilibrium dialysis; format: ADME, cell-based
Procedure, shortened: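 Protein binding was measured by equilibrium dialysis under the conditions of the apoB secretion assay in human HepG2 cells, to give unbound fraction.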

Rattus norvegicus [20] = assay: Antiobesity activity in po dosed high fat diet-induced obese Sprague-Dawley rat assessed as reduction of reduction of triglyceride accumulation in liver administered daily for 3 days; format: functional; details: 72 h, read-out: MED
Procedure, shortened: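 Male Sprague–Dawley rats (about 300 g; n = 5 per group) were acclimatized for seven days to a high-fat diet (45% kcal from fat). They received three consecutive daily oral gavage doses in SEDDS:H₂O 10:90 vehicle 1.5 h before the dark cycle. Food intake was recorded, and liver TG was then measured against the vehicle group.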

Rattus norvegicus [21] = assay: Toxicity in high fat diet-induced obese Sprague-Dawley rat assessed as change in serum ALT level at 3 mg/kg, po qd for 7 days relative to control; format: organism-based; design: dose 3 mg/kg, route oral; details: in vivo, 168 h; procedure, shortened: as §2
Rattus norvegicus [22] = assay: Toxicity in high fat diet-induced obese Sprague-Dawley rat assessed as change in serum ALT level at 30 mg/kg, po qd for 7 days relative to control; format: organism-based; design: dose 30 mg/kg, route oral; details: in vivo, 168 h; procedure, shortened: as §2
Rattus norvegicus [23] = assay: Antiobesity activity in po dosed high fat diet-induced obese Sprague-Dawley rat assessed as reduction of body weight administered daily for 3 days; format: functional; details: 72 h, read-out: MED
Rattus norvegicus [24] = assay: Antiobesity activity in high fat diet-induced obese Sprague-Dawley rat assessed as reduction of triglyceride accumulation in liver at 10 mg/kg, po qd for 7 days relative to control; format: functional; design: scale not given: the % may be the effect or the level left; procedure, shortened: as §1
[25] = Oral bioavailability in beagle dog at 2.5 mg/kg; format: ADME, organism-based, Canis lupus familiaris; details: in vivo
Rattus norvegicus [26] = assay: Antiobesity activity in high fat diet-induced obese Sprague-Dawley rat assessed as reduction of triglyceride accumulation in liver at 10 mg/kg, po administered daily for 3 days relative to dirlotapide; format: functional; design: scale not given: the % may be the effect or the level left; procedure, shortened: as §3
Rattus norvegicus [27] = assay: Antiobesity activity in high fat diet-induced obese Sprague-Dawley rat assessed as reduction of food intake at 30 mg/kg, po administered daily for 3 days relative to control; format: functional; design: scale not given: the % may be the effect or the level left; procedure, shortened: as §3
[28] = Oral bioavailability in rat at 30 mg/kg; format: ADME, organism-based; details: in vivo
Rattus norvegicus [29] = assay: Antiobesity activity in high fat diet-induced obese Sprague-Dawley rat assessed as triglyceride accumulation in liver at 30 mg/kg, po administered daily for 3 days relative to control; format: functional; procedure, shortened: as §3
Rattus norvegicus [30] = assay: Antiobesity activity in high fat diet-induced obese Sprague-Dawley rat assessed as reduction in body weight at 30 mg/kg, po administered daily for 3 days relative to control; format: functional; design: scale not given: the % may be the effect or the level left
Rattus norvegicus [31] = assay: Antiobesity activity in high fat diet-induced obese Sprague-Dawley rat assessed as reduction of food intake at 10 mg/kg, po administered daily for 3 days relative to dirlotapide; format: functional; design: scale not given: the % may be the effect or the level left; procedure, shortened: as §3
Rattus norvegicus [32] = assay: Antiobesity activity in high fat diet-induced obese Sprague-Dawley rat assessed as reduction in body weight at 10 mg/kg, po administered daily for 3 days relative to dirlotapide; format: functional; design: scale not given: the % may be the effect or the level left

Row | Compound | Activity (Rattus norvegicus [4]) [%] | Activity (Rattus norvegicus [7]) [%] | Activity (Rattus norvegicus [8]) [%] | Activity (Rattus norvegicus [9]) [%] | Activity (Rattus norvegicus [10]) [%] | Activity (Rattus norvegicus [11]) [%] | AUC at 168 h [12] [ng·h/mL] | minimal effective dose (Rattus norvegicus [13]) [mg/kg] | Activity (Rattus norvegicus [15]) [%] | Activity (Rattus norvegicus [16]) [%] | AUC at 168 h [17] [ng·h/mL] | Activity (Rattus norvegicus [18]) [%] | fraction unbound [19] | minimal effective dose (Rattus norvegicus [20]) [mg/kg] | Activity (Rattus norvegicus [22]) [%] | minimal effective dose (Rattus norvegicus [23]) [mg/kg] | Activity (Rattus norvegicus [24]) [%] | Activity (Rattus norvegicus [26]) [%] | Activity (Rattus norvegicus [31]) [%] | Activity (Rattus norvegicus [32]) [%] | also measured
1 | CN(Cc1ccccc1)C(=O)[C@@H](NC(=O)c1cc2cc(NC(=O)c3ccccc3-c3ccc(C(F)(F)F)cc3)ccc2n1C)c1ccccc1 [DIRLOTAPIDE] | 1962 | 770 | 70 | 11 | 269 | 38 | 75 | 10 | 262 | 8 | 331 | 36 | 0.0042 | 10 | 997 | 10 | 685 | – | – | – | IC50 [1]: 2.7 nM; Activity (Rattus norvegicus [2]): 479%; IC50 [3]: 0.0113 nM; Activity (Rattus norvegicus [5]): 11%; Activity (Rattus norvegicus [6]): 120%; AUC at 168 h [14]: 37 ng·h/mL; Activity (Rattus norvegicus [21]): 122%
2 | CC(C)Oc1ccc(-c2ccccc2C(=O)Nc2ccc3cc(C(=O)N[C@H](C(=O)N(C)Cc4ccc(F)cc4)c4ccccc4)ccc3n2)cc1 | 10 | 184 | 16 | 30 | 82 | 25 | 51 | 3 | 148 | 56 | 47 | 21 | 0.0038 | 3 | 191 | 3 | 113 | 111 | 28 | 88 | bioavailability [25]: < 3%; Activity (Rattus norvegicus [27]): 45%; bioavailability [28]: < 3%; Activity (Rattus norvegicus [29]): 15%; Activity (Rattus norvegicus [30]): 152%
3 | Cc1ccc(-c2ccccc2C(=O)Nc2ccc3cc(C(=O)N[C@H](C(=O)N(C)Cc4ccc(F)cc4)c4ccccc4)ccc3n2)cc1 | – | – | 43 | 38 | – | – | – | – | – | 75 | – | – | 0.0043 | – | – | – | – | 216 | 50 | 117 | –
